ChEMBL document CHEMBL1135739, “Radiolabeled amino acids for tumor imaging with PET: radiosynthesis and biological evaluation of 2-amino-3-[18F]fluoro-2-methylpropanoic acid and 3-[18F]fluoro-2-methyl-2-(methylamino)propanoic acid” (J Med Chem, 2002)

How the values were obtained:
Rattus norvegicus [1] = organism: Rattus norvegicus; assay: Radioactivity distribution in blood of tumor-bearing fischer rat after injection of [18F]fluoro-2-methylpropanoic acid after 60 min; format: ADME, organism-based; details: in vivo, 1 h
How it was run: (§1)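 Male Fischer 344 rats carried intracranial 9L gliosarcoma, implanted stereotactically (4×10^4 cells) and used 17–19 days later. Awake restrained rats got ~35 μCi of tracer in 0.3 mL sterile water by tail-vein injection and were killed at 5, 60 or 120 min. Tissues were weighed and gamma-counted, and counts were decay-corrected to %ID/g. Results are mean ± standard error; n = 4 at 5 and 120 min, n = 5 at 60 min.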

Rattus norvegicus [2] = organism: Rattus norvegicus; assay: Radioactivity distribution in testis of normal fischer rat after injection of [18F]fluoro-2-methylpropanoic acid after 30 min.; format: ADME, organism-based; details: in vivo, 0.5 h
How it was run: (§2)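 Male Fischer 344 rats (200–250 g), fed ad libitum, under intramuscular ketamine:xylazine anesthesia, got ~85 μCi radiotracer in 0.3 mL sterile water by tail-vein catheter. Groups of four were killed at 5, 30, 60 or 120 min. Dissected tissues were weighed and gamma-counted with dose standards. Counts were decay-corrected and given as %ID/g, mean ± standard error. Tissues were compared by one-way ANOVA.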

Rattus norvegicus [3] = organism: Rattus norvegicus; assay: Radioactivity distribution in bone of normal fischer rat after injection of [18F]-fluoro-2-methylpropanoic acid after 30 min.; format: ADME, organism-based, Bone element; details: in vivo, 0.5 h
How it was run: (§3)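 Normal male Fischer 344 rats (200–250 g), anesthetized with i.m. ketamine:xylazine (1:1), got ~85 μCi of tracer in 0.3 mL sterile water i.v. via tail-vein catheter. Groups of four were killed at 5, 30, 60 or 120 min. Tissues were weighed and gamma-counted against dose standards, and counts were decay-corrected to %ID/g. Results are mean ± standard error (n = 4), compared by one-way ANOVA.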

Rattus norvegicus [4] = organism: Rattus norvegicus; assay: Radioactivity distribution in blood of normal fischer rat after injection of [18F]fluoro-2-methylpropanoic acid after 120 min.; format: ADME, organism-based; details: in vivo, 2 h; how it was run: as §3
Rattus norvegicus [5] = organism: Rattus norvegicus; assay: Radioactivity distribution in testis of tumor-bearing fischer rat after injection of [18F]fluoro-2-methylpropanoic acid after 120 min; format: ADME, organism-based; details: in vivo, 2 h
How it was run: (§4)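 Male Fischer rats had 4×10^4 9L gliosarcoma cells implanted stereotactically into the brain, 3 mm right of midline, 1 mm anterior to bregma, 5 mm deep. They were used 17–19 days later. Awake, restrained rats got ~35 μCi in 0.3 mL sterile water by tail vein and were killed at 5, 60 or 120 min. Tissues, tumor and contralateral brain were gamma-counted, decay-corrected, as %ID/g, mean ± SE, n = 4–5.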

Rattus norvegicus [6] = organism: Rattus norvegicus; assay: Radioactivity distribution in kidney of tumor-bearing fischer rat after injection of [18F]fluoro-2-methylpropanoic acid after 5 min; format: ADME, organism-based; details: in vivo
How it was run: (§5)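 Male Fischer 344 rats carried intracranial 9L gliosarcoma, stereotactically implanted (4×10^4 cells) and used 17–19 days later. Awake, restrained animals received about 35 μCi tracer in 0.3 mL sterile water via the tail vein and were killed at 5, 60 or 120 min (n = 4–5). Tissues were weighed, gamma-counted, decay-corrected and reported as %ID/g ± standard error.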

Rattus norvegicus [7] = organism: Rattus norvegicus; assay: Radioactivity distribution in tumor of tumor-bearing fischer rat after injection of [18F]fluoro-2-methylpropanoic acid after 5 min; format: ADME, organism-based; details: in vivo; how it was run: as §4
Rattus norvegicus [8] = organism: Rattus norvegicus; assay: Radioactivity distribution in spleen of tumor-bearing fischer rat after injection of [18F]fluoro-2-methylpropanoic acid after 60 min; format: ADME, organism-based; details: in vivo, 1 h; how it was run: as §4
Rattus norvegicus [9] = organism: Rattus norvegicus; assay: Radioactivity distribution in muscle of normal fischer rat after injection of [18F]-fluoro-2-methylpropanoic acid after 60 min.; format: ADME, organism-based, Muscle tissue; details: in vivo, 1 h
How it was run: (§6)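 Male Fischer 344 rats (200–250 g), fed ad libitum, anesthetized with intramuscular ketamine:xylazine (1:1, 0.1 mL/100 g). About 85 μCi tracer in 0.3 mL sterile water was given by tail-vein catheter. Groups of four were killed at 5, 30, 60 or 120 min. Tissues were weighed and gamma-counted against dose standards, decay-corrected, and expressed as %ID/g (mean ± standard error).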

Rattus norvegicus [10] = organism: Rattus norvegicus; assay: Radioactivity distribution in kidney of tumor-bearing fischer rat after injection of [18F]fluoro-2-methylpropanoic acid after 120 min; format: ADME, organism-based; details: in vivo, 2 h; how it was run: as §5
Rattus norvegicus [11] = organism: Rattus norvegicus; assay: Radioactivity distribution in lung of normal fischer rat after injection of [18F]fluoro-2-methylpropanoic acid after 30 min.; format: ADME, organism-based; details: in vivo, 0.5 h; how it was run: as §6
Rattus norvegicus [12] = organism: Rattus norvegicus; assay: Radioactivity distribution in muscle of tumor-bearing fischer rat after injection of [18F]fluoro-2-methylpropanoic acid after 60 min; format: ADME, organism-based, Muscle tissue; details: in vivo, 1 h; how it was run: as §5
Rattus norvegicus [13] = organism: Rattus norvegicus; assay: Radioactivity distribution in kidney of tumor-bearing fischer rat after injection of [18F]fluoro-2-methylpropanoic acid after 60 min; format: ADME, organism-based; details: in vivo, 1 h; how it was run: as §5
Rattus norvegicus [14] = organism: Rattus norvegicus; assay: Radioactivity distribution in muscle of tumor-bearing fischer rat after injection of [18F]-fluoro-2-methylpropanoic acid after 5 min; format: ADME, organism-based, Muscle tissue; details: in vivo; how it was run: as §5
Rattus norvegicus [15] = organism: Rattus norvegicus; assay: Radioactivity distribution in blood of tumor-bearing fischer rat after injection of [18F]fluoro-2-methylpropanoic acid after 120 min; format: ADME, organism-based; details: in vivo, 2 h; how it was run: as §1
Rattus norvegicus [16] = organism: Rattus norvegicus; assay: Radioactivity distribution in liver of tumor-bearing fischer rat after injection of [18F]fluoro-2-methylpropanoic acid after 60 min; format: ADME, organism-based; details: in vivo, 1 h; how it was run: as §5
Rattus norvegicus [17] = organism: Rattus norvegicus; assay: Radioactivity distribution in pancreas of tumor-bearing fischer rat after injection of [18F]-fluoro-2-methylpropanoic acid after 60 min; format: ADME, organism-based; details: in vivo, 1 h; how it was run: as §5
Rattus norvegicus [18] = organism: Rattus norvegicus; assay: Radioactivity distribution in brain of normal fischer rat after injection of [18F]fluoro-2-methylpropanoic acid after 60 min.; format: ADME, organism-based; details: in vivo, 1 h; how it was run: as §3
Rattus norvegicus [19] = organism: Rattus norvegicus; assay: Radioactivity distribution in heart of normal fischer rat after injection of [18F]fluoro-2-methylpropanoic acid after 30 min.; format: ADME, organism-based; details: in vivo, 0.5 h; how it was run: as §3
Rattus norvegicus [20] = organism: Rattus norvegicus; assay: Radioactivity distribution in heart of normal fischer rat after injection of [18F]fluoro-2-methylpropanoic acid after 5 min.; format: ADME, organism-based; details: in vivo; how it was run: as §3
Rattus norvegicus [21] = organism: Rattus norvegicus; assay: Radioactivity distribution in tumor of tumor-bearing fischer rat after injection of [18F]fluoro-2-methylpropanoic acid after 120 min; format: ADME, organism-based; details: in vivo, 2 h; how it was run: as §4
Rattus norvegicus [22] = organism: Rattus norvegicus; assay: Radioactivity distribution in lung of tumor-bearing fischer rat after injection of [18F]fluoro-2-methylpropanoic acid after 60 min; format: ADME, organism-based; details: in vivo, 1 h; how it was run: as §5
Rattus norvegicus [23] = organism: Rattus norvegicus; assay: Radioactivity distribution in liver of tumor-bearing fischer rat after injection of [18F]fluoro-2-methylpropanoic acid after 120 min; format: ADME, organism-based; details: in vivo, 2 h; how it was run: as §5
Rattus norvegicus [24] = organism: Rattus norvegicus; assay: Radioactivity distribution in liver of tumor-bearing fischer rat after injection of [18F]fluoro-2-methylpropanoic acid after 5 min; format: ADME, organism-based; details: in vivo; how it was run: as §5
Rattus norvegicus [25] = organism: Rattus norvegicus; assay: Radioactivity distribution in bone of normal fischer rat after injection of [18F]fluoro-2-methylpropanoic acid after 5 min.; format: ADME, organism-based, Bone element; details: in vivo; how it was run: as §3
Rattus norvegicus [26] = organism: Rattus norvegicus; assay: Radioactivity distribution in testis of tumor-bearing fischer rat after injection of [18F]fluoro-2-methylpropanoic acid after 60 min; format: ADME, organism-based; details: in vivo, 1 h; how it was run: as §4
Rattus norvegicus [27] = organism: Rattus norvegicus; assay: Radioactivity distribution in bone of tumor-bearing fischer rat after injection of [18F]fluoro-2-methylpropanoic acid after 60 min; format: ADME, organism-based, Bone element; details: in vivo, 1 h; how it was run: as §1
Rattus norvegicus [28] = organism: Rattus norvegicus; assay: Radioactivity distribution in liver of normal fischer rat after injection of [18F]fluoro-2-methylpropanoic acid after 30 min.; format: ADME, organism-based; details: in vivo, 0.5 h; how it was run: as §6
Rattus norvegicus [29] = organism: Rattus norvegicus; assay: Radioactivity distribution in liver of normal fischer rat after injection of [18F]fluoro-2-methylpropanoic acid after 5 min.; format: ADME, organism-based; details: in vivo; how it was run: as §6
Rattus norvegicus [30] = organism: Rattus norvegicus; assay: Radioactivity distribution in blood of tumor-bearing fischer rat after injection of [18F]fluoro-2-methylpropanoic acid after 5 min; format: ADME, organism-based; details: in vivo; how it was run: as §1
Rattus norvegicus [31] = organism: Rattus norvegicus; assay: Radioactivity distribution in brain of normal fischer rat after injection of [18F]fluoro-2-methylpropanoic acid after 30 min.; format: ADME, organism-based; details: in vivo, 0.5 h; how it was run: as §3
Rattus norvegicus [32] = organism: Rattus norvegicus; assay: Radioactivity distribution in blood of normal fischer rat after injection of [18F]fluoro-2-methylpropanoic acid after 30 min.; format: ADME, organism-based; details: in vivo, 0.5 h; how it was run: as §3
Rattus norvegicus [33] = organism: Rattus norvegicus; assay: Radioactivity distribution in testis of normal fischer rat after injection of [18F]fluoro-2-methylpropanoic acid after 120 min.; format: ADME, organism-based; details: in vivo, 2 h; how it was run: as §2
Rattus norvegicus [34] = organism: Rattus norvegicus; assay: Radioactivity distribution in testis of tumor-bearing fischer rat after injection of [18F]fluoro-2-methylpropanoic acid after 5 min; format: ADME, organism-based; details: in vivo; how it was run: as §4

`CC(N)(C[18F])C(=O)O.Cl` (centres undefined) was tested, and the ID/g (Rattus norvegicus [1]) was 0.26%, the ID/g (Rattus norvegicus [2]) was 0.1% and the ID/g (Rattus norvegicus [3]) was 0.22%. For the same compound, the ID/g (Rattus norvegicus [4]) was 0.15%, the ID/g (Rattus norvegicus [5]) was 0.11% and the ID/g (Rattus norvegicus [6]) was 8.66%. For the same compound, the ID/g (Rattus norvegicus [7]) was 0.91%, the ID/g (Rattus norvegicus [8]) was 0.55% and the ID/g (Rattus norvegicus [9]) was 0.26%. For the same compound, the ID/g (Rattus norvegicus [10]) was 3.64%, the ID/g (Rattus norvegicus [11]) was 0.54% and the ID/g (Rattus norvegicus [12]) was 0.31%. It also gave an ID/g (Rattus norvegicus [13]) of 6.2%, an ID/g (Rattus norvegicus [14]) of 0.39% and an ID/g (Rattus norvegicus [15]) of 0.16%. For the same compound, the ID/g (Rattus norvegicus [16]) was 0.66%, the ID/g (Rattus norvegicus [17]) was 2.86% and the ID/g (Rattus norvegicus [18]) was 0.06%. The ID/g (Rattus norvegicus [19]) was 0.29%, the ID/g (Rattus norvegicus [20]) was 0.29% and the ID/g (Rattus norvegicus [21]) was 1.87%. It also gave an ID/g (Rattus norvegicus [22]) of 0.38%, an ID/g (Rattus norvegicus [23]) of 0.25% and an ID/g (Rattus norvegicus [24]) of 0.77%. The ID/g (Rattus norvegicus [25]) was 0.27%, the ID/g (Rattus norvegicus [26]) was 0.14% and the ID/g (Rattus norvegicus [27]) was 0.25%. For the same compound, the ID/g (Rattus norvegicus [28]) was 0.56%, the ID/g (Rattus norvegicus [29]) was 0.65% and the ID/g (Rattus norvegicus [30]) was 0.72%. It also gave an ID/g (Rattus norvegicus [31]) of 0.05%, an ID/g (Rattus norvegicus [32]) of 0.25% and an ID/g (Rattus norvegicus [33]) of 0.1%. It also gave an ID/g (Rattus norvegicus [34]) of 0.22%.
